Data taken from ChEMBL document CHEMBL1140721, “Development of potent purine-derived nitrile inhibitors of the trypanosomal protease TbcatB” (J Med Chem, 2008).
pEC50, pIC50: −log10 of the molar value.

Tests used:
Cathepsin B = Cathepsin B (Homo sapiens, UniProt P07858); assay: Inhibition of human liver cathepsin B
Procedure, shortened: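 Human liver enzyme at 0.56 ng/mL final in sodium acetate pH 5.5 buffer with 4 mM DTT, 0.01% Triton X-100, 0.5 mM EDTA. 20 min room-temperature preincubation with inhibitor, then Z-Arg-Arg-AMC (10 µM final). Quadruplicate. Sigmoidal IC50 fit.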

Trypanosoma brucei = assay: Antitrypanosomal activity against Trypanosoma brucei; format: functional, organism-based
Procedure, shortened: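 Culture-adapted bloodstream T. brucei grown in HMI-9 with pen/strep, 10% heat-inactivated FBS and 10% Serum Plus at 37 °C, 5% CO2, diluted to 1 × 10^4 cells/mL. Inhibitor added from DMSO, 48 h at 37 °C, then 1 h room-temperature equilibration. Cell Titer Glo luminescence read after 8 min. Quadruplicate. IC50 by curve fitting. Values shift up to 10-fold with FBS lot.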

[1] = target: T1, Cathepsin B-like cysteine protease (Trypanosoma brucei, UniProt Q6R7Z5); assay: Inhibition of Trypanosoma brucei cathepsin B-like cysteine protease
T1 sequence (Q6R7Z5 whole entry): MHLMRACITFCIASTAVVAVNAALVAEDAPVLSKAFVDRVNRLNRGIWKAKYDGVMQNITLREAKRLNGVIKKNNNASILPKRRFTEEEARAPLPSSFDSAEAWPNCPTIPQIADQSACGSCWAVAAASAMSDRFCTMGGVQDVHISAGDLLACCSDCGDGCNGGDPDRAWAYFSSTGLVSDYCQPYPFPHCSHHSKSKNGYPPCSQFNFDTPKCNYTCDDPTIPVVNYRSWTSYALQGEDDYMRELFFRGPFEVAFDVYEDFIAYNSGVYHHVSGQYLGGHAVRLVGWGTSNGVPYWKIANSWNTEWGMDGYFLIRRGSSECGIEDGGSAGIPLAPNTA
Procedure, shortened: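 Recombinant TbcatB zymogen expressed in Pichia pastoris, purified by HIC and anion exchange, titrated with CA074; 35 nM final. Inhibitor preincubated 20 min at room temperature, then Z-Phe-Arg-AMC (10 µM final). Initial rate from fluorescence (ex 350/em 460 nm) over 10 min. Triplicate. Sigmoidal IC50 fit.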

Procathepsin L = Procathepsin L (Homo sapiens, UniProt P07711); assay: Inhibition of human liver cathepsin L
Procedure, shortened: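 Inhibitor preincubated 20 min at room temperature before Z-Phe-Arg-AMC (10 µM final). Initial rate from fluorescence (ex 350/em 460 nm) over 10 min. Quadruplicate. Sigmoidal IC50 fit.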

Chain of Procathepsin L (P07711 whole entry): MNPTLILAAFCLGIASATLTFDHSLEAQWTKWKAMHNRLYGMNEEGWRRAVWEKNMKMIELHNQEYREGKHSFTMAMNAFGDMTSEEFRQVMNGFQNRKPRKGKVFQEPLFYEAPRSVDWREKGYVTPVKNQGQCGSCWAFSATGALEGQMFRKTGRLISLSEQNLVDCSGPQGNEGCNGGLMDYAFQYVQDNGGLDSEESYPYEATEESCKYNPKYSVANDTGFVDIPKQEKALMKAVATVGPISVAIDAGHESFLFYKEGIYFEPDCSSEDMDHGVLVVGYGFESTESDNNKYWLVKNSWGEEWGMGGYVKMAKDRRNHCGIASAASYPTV

pIC50 (Cathepsin B) | pIC50 (Trypanosoma brucei) | pIC50 [1] | pIC50 (Procathepsin L) | pEC50 (Trypanosoma brucei) | Structure (SMILES)
< 4.52 | 6.32 | 5.48 | 4.98 | – | Cc1cccc(CNc2nc(C#N)nc3c2ncn3Cc2ccccc2)c1
– | 6.22 | 5.32 | 5.38 | – | N#Cc1nc(NCc2ccc(Cl)cc2)c2ncn(CCCCO)c2n1
< 4.52 | – | 4.82 | 4.83 | 6.59 | N#Cc1nc(NCc2ccc(Cl)c(Cl)c2)c2ncn(Cc3ccccc3)c2n1
< 4.52 | 6.57 | 4.64 | < 4.52 | – | COc1ccc(Cn2cnc3c(NCc4ccc(Cl)cc4)nc(C#N)nc32)cc1
< 4.52 | 6.10 | 4.74 | 5.18 | – | N#Cc1nc(NCc2ccc(F)cc2)c2ncn(CCCCO)c2n1
< 4.52 | 5.77 | < 4.60 | 4.87 | – | N#Cc1nc(NCc2ccccc2)c2ncn(C3CCCC3)c2n1
< 4.52 | 6.47 | < 4.60 | < 4.52 | – | N#Cc1nc(NCc2ccc(Cl)cc2)c2ncn(Cc3cccc(C(F)(F)F)c3)c2n1
< 4.52 | – | 5.35 | 5.09 | 6.00 | COc1ccc(CNc2nc(C#N)nc3c2ncn3Cc2ccccc2)cc1
< 4.52 | 6.30 | < 4.60 | < 4.52 | – | N#Cc1nc(NCc2ccc(Cl)cc2)c2ncn(Cc3cccnc3)c2n1
< 4.52 | 5.47 | 5.30 | 5.23 | – | CCC(C)CNc1nc(C#N)nc2c1ncn2Cc1ccccc1 (configuration not stated)
< 4.52 | – | < 4.60 | 4.89 | 6.25 | Cc1ccc(CNc2nc(C#N)nc3c2ncn3Cc2ccccc2)cc1
< 4.52 | 5.66 | < 4.60 | < 4.52 | – | Cc1cccc(CNc2nc(C#N)nc3c2ncn3CC2CCCCC2)c1
< 4.52 | 6.10 | 5.15 | 5.40 | – | COc1ccc(CNc2nc(C#N)nc3c2ncn3C2CCCC2)cc1
< 4.52 | 5.96 | < 4.60 | 4.98 | – | Cc1cccc(CNc2nc(C#N)nc3c2ncn3C2CCCC2)c1
< 4.52 | 6.57 | 4.96 | 5.41 | – | CCCCn1cnc2c(NCc3cccc(C)c3)nc(C#N)nc21
< 4.52 | – | 4.96 | 4.97 | 6.62 | N#Cc1nc(NCc2ccccc2)c2ncn(CC3CCCCO3)c2n1 (configuration not stated)
< 4.52 | 5.62 | < 4.60 | < 4.52 | – | N#Cc1nc(NCCc2ccccc2)c2ncn(Cc3ccccc3)c2n1
< 4.52 | 6.05 | 5.48 | 4.87 | – | N#Cc1nc(NCc2ccc(F)cc2)c2ncn(Cc3ccccc3)c2n1
< 4.52 | 5.82 | < 4.60 | < 4.52 | – | N#Cc1nc(NCc2ccc(Cl)cc2)c2ncn(Cc3ccccc3)c2n1
< 4.52 | 7.70 | – | – | – | N=C(N)c1ccc(/N=N/Nc2ccc(C(=N)N)cc2)cc1 [DIMINAZENE]
< 4.52 | 6.82 | 5.60 | 6.11 | – | COCCCn1cnc2c(NCc3ccc(Cl)c(Cl)c3)nc(C#N)nc21
< 4.52 | 5.36 | 5.00 | 4.77 | – | N#Cc1nc(NCCc2ccccc2)c2ncn(Cc3cccnc3)c2n1
< 4.52 | 6.49 | 6.10 | 6.06 | – | COCOCCn1cnc2c(NCc3ccc(Cl)c(Cl)c3)nc(C#N)nc21
< 4.52 | 6.15 | < 4.60 | < 4.52 | – | CCCCCCNc1nc(C#N)nc2c1ncn2Cc1ccccc1
< 4.52 | < 5.00 | < 4.60 | < 4.52 | – | N#Cc1nc(NCc2ccc(Cl)cc2)c2ncn(CC3CCCCC3)c2n1
5.11 | – | 5.38 | 5.93 | 6.05 | Cc1ccc(CNc2nc(C#N)nc3c2ncn3CCCO)cc1

pIC50 (Cathepsin B) | pIC50 (Trypanosoma brucei) | pIC50 [1] | pIC50 (Procathepsin L) | pEC50 (Trypanosoma brucei) | Structure (SMILES)
< 4.52 | 6.07 | 5.00 | 5.30 | – | CCCCn1cnc2c(NCc3ccc(Cl)cc3)nc(C#N)nc21
< 4.52 | 5.44 | < 4.60 | < 4.52 | – | CCCCCCNc1nc(C#N)nc2c1ncn2CC1CCCCC1
< 4.52 | 6.38 | < 4.60 | < 4.52 | – | N#Cc1nc(NCc2ccc(Br)cc2)c2ncn(CCCc3ccccc3)c2n1
< 4.52 | 5.82 | 4.80 | 4.77 | – | CCCCn1cnc2c(NCCc3ccccc3)nc(C#N)nc21
< 4.52 | 6.27 | 5.08 | 5.02 | – | CCCCn1cnc2c(NCc3ccc(Br)cc3)nc(C#N)nc21
< 4.52 | 7.22 | 6.03 | 6.10 | – | N#Cc1nc(NCc2ccc(Cl)c(Cl)c2)c2ncn(CCCCCO)c2n1
4.63 | 5.85 | 5.08 | 5.48 | – | N#Cc1nc(NC2CCCCC2)c2ncn(C3CCCCC3)c2n1
< 4.52 | 6.89 | – | – | – | Cc1ccc(C(=O)Nc2ccc(S(=O)(=O)O)c3cc(S(=O)(=O)O)cc(S(=O)(=O)O)c23)cc1NC(=O)c1cccc(NC(=O)Nc2cccc(C(=O)Nc3cc(C(=O)Nc4ccc(S(=O)(=O)O)c5cc(S(=O)(=O)O)cc(S(=O)(=O)O)c45)ccc3C)c2)c1 [SURAMIN]
< 4.52 | – | 5.22 | 5.64 | 6.41 | CCCCn1cnc2c(NCc3ccc(OC)cc3)nc(C#N)nc21
4.75 | 6.48 | 5.64 | 5.42 | – | N#Cc1nc(NC2CCCCC2)c2ncn(Cc3ccccc3)c2n1
< 4.52 | 6.15 | 5.15 | 5.16 | – | CCCCn1cnc2c(NCc3ccc(F)cc3)nc(C#N)nc21
< 4.52 | – | 4.96 | 4.57 | 6.40 | COc1ccc(Cn2cnc3c(NCc4ccccc4)nc(C#N)nc32)cc1
< 4.52 | 5.77 | 4.85 | 5.36 | – | CCCCn1cnc2c(NCc3ccccc3)nc(C#N)nc21
< 4.52 | 6.35 | 5.92 | 6.38 | – | N#Cc1nc(NCc2ccc(Cl)c(Cl)c2)c2ncn(CC(O)CO)c2n1 (configuration not stated)
< 4.52 | 5.82 | < 4.60 | 4.55 | – | CCCCCCNc1nc(C#N)nc2c1ncn2C1CCCC1
< 4.52 | 5.96 | < 4.60 | 4.54 | – | N#Cc1nc(NCc2ccc(Br)cc2)c2ncn(Cc3ccccc3)c2n1
< 4.52 | 6.22 | 5.85 | 6.52 | – | N#Cc1nc(NCc2ccc(Cl)c(Cl)c2)c2ncn(CCO)c2n1
< 4.52 | – | < 4.60 | 5.23 | 6.26 | CCCCn1cnc2c(NCc3ccc(C)cc3)nc(C#N)nc21
– | – | 4.92 | 5.64 | 5.54 | N#Cc1nc(NCc2ccccc2)c2ncn(CCCO)c2n1
< 4.52 | 6.74 | 5.39 | 5.74 | – | CCCCn1cnc2c(NCc3ccc(Cl)c(Cl)c3)nc(C#N)nc21
< 4.52 | 6.66 | 5.47 | 6.30 | – | COC(CCn1cnc2c(NCc3ccc(Cl)c(Cl)c3)nc(C#N)nc21)OC
4.72 | 4.92 | 5.08 | 5.60 | – | CCCn1cnc2c(NC3CCCCC3)nc(C#N)nc21
< 4.52 | 5.96 | 4.85 | 5.62 | – | CCC(C)CNc1nc(C#N)nc2c1ncn2C1CCCC1 (configuration not stated)
< 4.52 | 5.70 | 5.22 | 4.91 | – | N#Cc1nc(NCc2ccccc2)c2ncn(Cc3ccccc3)c2n1
– | 6.51 | 6.24 | 6.21 | – | N#Cc1nc(NCc2ccc(Cl)cc2)c2ncn(CCCO)c2n1

Structure (SMILES) | pIC50 (Cathepsin B) | pIC50 (Trypanosoma brucei) | pIC50 [1] | pIC50 (Procathepsin L) | pEC50 (Trypanosoma brucei)
CC(Nc1nc(C#N)nc2c1ncn2C1CCCC1)c1ccccc1 (configuration not stated) | < 4.52 | 5.47 | < 4.60 | 4.93 | –
CC(Nc1nc(C#N)nc2c1ncn2Cc1ccccc1)c1ccccc1 (configuration not stated) | < 4.52 | 5.89 | < 4.60 | < 4.52 | –
CCCCn1cnc2c(NC(C)c3ccccc3)nc(C#N)nc21 (configuration not stated) | < 4.52 | 5.82 | < 4.60 | 5.03 | –
N#Cc1nc(NCc2ccc(Cl)c(Cl)c2)c2ncn(CCCO)c2n1 | – | 6.96 | 6.57 | 6.52 | –
